Drawing on ChEMBL document CHEMBL5661981 (PLoS One, 2011), this text covers Activity, inhibition and IC50 for two compounds.

pIC50: −log10 of the molar value. Calls of active or inactive are those of the source. No cut-off for these calls is given here.

Series [1] has as its system SK-OV-3. The series can be described thus: Antitumor activity against human SK-OV-3 cells over expressing ErbB2 xenografted in nude mouse assessed as reduction in growth at 50 mg/kg, po administered twice daily for 28 days. It counts as functional, organism-based. To be noted: time 28.0 day.
Series [2] deals with Calu-3. In words: Antitumor activity against human Calu-3 cells over expressing ErbB2 xenografted in nude mouse assessed as reduction in growth at 50 mg/kg, po administered twice daily for 28 days. Conditions: time 28.0 day. It counts as functional, organism-based.
In the next series the test system is NIH3T3. The series can be described thus: Antiproliferative activity against mouse NIH3T3 cells harboring EGFR T790M/L858R double mutant assessed as reduction in cell viability after 72 hrs by SRB assay. It counts as functional, cell-based. Conditions: dose 0.19-6.25 µM. The gist of the method: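 Parental NIH3T3 and laboratory-built NIH3T3 overexpressing EGFR T790M/L858R treated with indicated concentrations for 72 h; viability by sulforhodamine B; IC50 from three independent experiments.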
(Sulforhodamine B stains cellular protein and so reports cell mass.)

For the next series, the system named is NCI-H1975. The series can be described thus: Antiproliferative activity against human NCI-H1975 cells harboring EGFR T790M/L858R double mutant assessed as reduction in cell viability after 72 hrs by SRB assay. Conditions: dose 0.19-6.25 µM. It counts as functional, cell-based. The gist of the method:
(§1)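 Cell lines from ATCC; exposed to indicated concentrations for 72 h and growth read by sulforhodamine B (SRB) assay; IC50 values derived.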

For a further series, the system named is MDA-MB-468. The series can be described thus: Antiproliferative activity against human MDA-MB-468 cells assessed as reduction in cell viability after 72 hrs by SRB assay. The format is functional, cell-based. Conditions: MDA-MB-468, 72 h. The gist of the method:
as §1

Series [3] deals with A549. In words: Antiproliferative activity against human A549 cells assessed as reduction in cell viability after 72 hrs by SRB assay. The format is functional, cell-based. Conditions: A549, 72 h. The gist of the method:
as §1

A further series relates to NCI-H23. In words: Antiproliferative activity against human NCI-H23 cells assessed as reduction in cell viability after 72 hrs by SRB assay. It counts as functional, cell-based. To be noted: NCI-H23, 72 h. Summed up:
as §1

The subject of series [4] is SK-OV-3. In words: Antiproliferative activity against human SK-OV-3 cells assessed as reduction in cell viability after 72 hrs by SRB assay. It counts as functional, cell-based. To be noted: SK-OV-3, 72 h. Summed up:
as §1

Series [5] concerns SK-OV-3. The series can be described thus: Antiproliferative activity against human SK-OV-3 cells assessed as decrease in number of colony formation at 0.1 to 5 uM after 1 to 2 weeks by microscope analysis. The format is functional, cell-based. To be noted: dose 0.1-5 µM, time 1-2 weeks. The gist of the method: (§2)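 Cells at 8000/mL exposed to drug in 1 mL 0.3% basal medium Eagle's agar with 10% FBS; kept 2 weeks at 37°C, 5% CO2. Average colony number counted and colonies photographed; mean of triplicate samples, SE bars, Student's test.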

The test system of series [6] is A549. In words: Antiproliferative activity against human A549 cells assessed as decrease in number of colony formation at 0.1 to 5 uM after 1 to 2 weeks by microscope analysis. It counts as functional, cell-based. Conditions: dose 0.1-5 µM, time 1-2 weeks. The gist of the method:
as §2

Series [7] concerns SK-OV-3. The series can be described thus: Antiproliferative activity against human SK-OV-3 cells transfected with ErbB2 siRNA assessed as reduction in cell viability at 1.25 to 6.25 uM after 72 hrs by SRB assay. It counts as functional, cell-based. To be noted: dose 1.25-6.25 µM. The gist of the method:
(§3)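 SK-OV-3 cells transfected with siRNA (final 50 nmol/L; one ErbB2 pair, two independent EGFR pairs, plus control siRNA) using oligofectamine; drug added 48 h after transfection, growth measured by SRB. Three independent experiments; significance by t test.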

The test system of series [8] is SK-OV-3. In words: Antiproliferative activity against human SK-OV-3 cells transfected with EGFR siRNA assessed as reduction in cell viability at 1.25 to 6.25 uM after 72 hrs by SRB assay. It counts as functional, cell-based. To be noted: dose 1.25-6.25 µM. Summed up:
as §3

The subject of series [9] is SK-OV-3. The series can be described thus: Antitumor activity against human SK-OV-3 cells over expressing ErbB2 xenografted in nude mouse assessed as reduction in growth at 25 to 100 mg/kg, po administered twice daily for 28 days. It counts as functional, organism-based. To be noted: dose 25-100 mg/kg, time 28.0 day. A general note: A xenograft is tissue or cells of one species grown in another, often human tumour cells in immunodeficient mice.

Series [10] concerns SK-OV-3. The series can be described thus: Antitumor activity against human SK-OV-3 cells over expressing ErbB2 xenografted in nude mouse assessed as reduction in growth at 25 to 100 mg/kg, po administered twice daily for 7 days relative to control. It counts as functional. Also noted: scale not given: the % may be the effect or the level left. To be noted: dose 25-100 mg/kg, time 7 day.

The test system of series [11] is Calu-3. In words: Antitumor activity against human Calu-3 cells over expressing ErbB2 xenografted in nude mouse assessed as reduction in growth at 25 to 100 mg/kg, po administered twice daily for 21 days. The format is functional, organism-based. To be noted: dose 25-100 mg/kg, time 21.0 day.
A further series has as its system HO-8910. The series can be described thus: Antitumor activity against human HO-8910 cells xenografted in nude mouse assessed as reduction in growth at 25 to 100 mg/kg, po administered twice daily for 21 days. It counts as functional, organism-based. Conditions: dose 25-100 mg/kg, time 21.0 day.
In series [12] the test system is A549. In words: Antitumor activity against human A549 cells xenografted in nude mouse assessed as reduction in growth at 25 to 100 mg/kg, po administered twice daily for 32 days. The format is functional, organism-based. Conditions: dose 25-100 mg/kg, time 32.0 day.
Series [13] can be described thus: Toxicity in nude mouse xenografted with human SK-OV-3 cells over expressing ErbB2 assessed as effect on body weight at 25 to 100 mg/kg, po administered twice daily for 28 days. The format is organism-based. To be noted: in vivo, 672 h, dose 25-100 mg/kg, time 28 day.
The subject of series [14] is Mus musculus. The series can be described thus: In vivo inhibition of EGFR phosphorylation in human SK-OV-3 cells over expressing ErbB2 xenografted in nude mouse at 100 mg/kg, po measured after 2 to 24 hrs by Western blot analysis. It counts as functional, organism-based. To be noted: time lower 2.0 hrs, time upper […]. The gist of the method:
(§4)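 Nude mice bearing established SK-OV-3 tumors (~200 mm3) given a single 100 mg/kg dose; tumor extracts collected at indicated times and EGFR and ErbB2 phosphorylation assessed by immunoblotting.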

Series [15] deals with Mus musculus. The series can be described thus: In vivo inhibition of ErbB2 phosphorylation in human SK-OV-3 cells over expressing ErbB2 xenografted in nude mouse at 100 mg/kg, po measured after 2 to 24 hrs by Western blot analysis. The format is functional, organism-based. To be noted: time lower 2.0 hrs, time upper […]. Summed up:
as §4

Series [16] relates to Mus musculus. In words: Antitumor activity against FVB-2/Nneu transgenic mouse breast cancer model assessed as reduction in tumor growth at 25 to 100 mg/kg, po administered twice daily for 21 days. It counts as functional, organism-based. To be noted: dose 25-100 mg/kg, time 21.0 day.
Series [17] has as its system Mus musculus. In words: Antitumor activity against FVB-2/Nneu transgenic mouse breast cancer model assessed as reduction in tumor growth at 25 to 100 mg/kg, po administered twice daily for 11 days relative to control. Also noted: scale not given: the % may be the effect or the level left. The format is functional. To be noted: dose 25-100 mg/kg, time 11 day.
A short description of series [18]: Toxicity in FVB-2/Nneu transgenic mouse breast cancer model assessed as decrease in body weight at 25 to 100 mg/kg, po administered twice daily for 21 days relative to control. The format is organism-based. Also noted: scale not given: the % may be the effect or the level left. To be noted: in vivo, 504 h, dose 25-100 mg/kg, time 21 day.
For series [19], the system named is Epidermal growth factor receptor (Homo sapiens), P00533 [L858R,T790M]. To be noted: NIH3T3, dose 1-100 nM, time 6.0 hrs.
Series [20] shares this test system. Conditions: NCI-H1975, dose 10-100 nM, time 4.25 hrs.
Series [21] shares this test system. To be noted: NCI-H1975, dose 10-100 nM, time 4.25 hrs. The source holds these as a separate data set.
For series [22] the test system is unchanged. Conditions: NCI-H1975, dose 10-100 nM, time 4.25 hrs. The source holds these as a separate data set.

Chain of Epidermal growth factor receptor (Homo sapiens), P00533 [L858R,T790M] (P00533 whole entry T790M/L858R, looked up): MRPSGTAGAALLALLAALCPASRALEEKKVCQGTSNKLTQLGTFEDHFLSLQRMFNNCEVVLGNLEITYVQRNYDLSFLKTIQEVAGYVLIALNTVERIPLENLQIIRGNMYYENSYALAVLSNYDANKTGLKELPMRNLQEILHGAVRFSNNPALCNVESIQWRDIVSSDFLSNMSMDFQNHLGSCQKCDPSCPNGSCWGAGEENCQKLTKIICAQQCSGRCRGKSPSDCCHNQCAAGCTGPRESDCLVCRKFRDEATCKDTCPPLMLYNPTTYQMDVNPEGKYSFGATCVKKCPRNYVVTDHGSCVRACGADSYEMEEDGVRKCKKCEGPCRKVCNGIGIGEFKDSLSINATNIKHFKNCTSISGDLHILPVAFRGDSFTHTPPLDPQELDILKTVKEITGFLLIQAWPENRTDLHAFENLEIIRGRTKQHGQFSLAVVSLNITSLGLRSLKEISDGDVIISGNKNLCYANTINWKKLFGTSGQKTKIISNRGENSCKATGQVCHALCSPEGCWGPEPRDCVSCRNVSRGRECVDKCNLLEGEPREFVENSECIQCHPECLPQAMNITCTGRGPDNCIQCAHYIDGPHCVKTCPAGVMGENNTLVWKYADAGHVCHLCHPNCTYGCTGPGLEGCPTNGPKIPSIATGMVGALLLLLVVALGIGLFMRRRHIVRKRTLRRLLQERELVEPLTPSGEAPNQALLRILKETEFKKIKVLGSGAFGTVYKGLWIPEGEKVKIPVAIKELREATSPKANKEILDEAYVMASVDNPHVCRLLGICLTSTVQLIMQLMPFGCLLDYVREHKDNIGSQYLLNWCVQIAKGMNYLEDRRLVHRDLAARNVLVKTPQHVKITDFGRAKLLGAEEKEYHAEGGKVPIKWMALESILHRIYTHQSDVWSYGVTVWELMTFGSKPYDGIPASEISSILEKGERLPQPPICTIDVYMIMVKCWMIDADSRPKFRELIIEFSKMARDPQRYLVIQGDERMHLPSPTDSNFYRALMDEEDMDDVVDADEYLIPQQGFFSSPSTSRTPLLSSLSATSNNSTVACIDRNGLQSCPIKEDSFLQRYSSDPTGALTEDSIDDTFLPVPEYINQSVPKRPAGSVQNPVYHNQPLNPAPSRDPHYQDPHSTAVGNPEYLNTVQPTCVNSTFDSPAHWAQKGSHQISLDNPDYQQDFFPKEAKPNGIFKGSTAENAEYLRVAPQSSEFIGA

For the compound `CS(=O)(=O)CCNCc1ccc(-c2ccc3ncnc(Nc4ccc(OCc5cccc(F)c5)c(Cl)c4)c3c2)o1`, the result with SK-OV-3 [1] and in the series with Calu-3 [2] was Active.

For orientation: pIC50 means −log10 of the IC50, conventionally taken in molar units. In the case of `C=CC(=O)Nc1ccc2ncnc(Nc3ccc(OCc4cccc(F)c4)c(Cl)c3)c2c1` [ALLITINIB], the Activity entry in the series with NIH3T3 was “Dose-Dependent Effect”; in the series with SK-OV-3 [10], roughly 100%; in series [13] it was “Non-Toxic”; in the series on Mus musculus [17], roughly 100%; in [18], less than 20%. Further, the inhibition entry (with NCI-H1975; in [20]; in [21]; in series [22]) was “Dose-Dependent Effect” throughout. Moreover, the pIC50 in the series on MDA-MB-468, in the series with A549 [3], in the series with NCI-H23 and in the series with SK-OV-3 [4] was 5.21 in each case. Further, the result with SK-OV-3 [5], in the series with A549 [6], with SK-OV-3 [8], in the series on SK-OV-3 [9], in the series with Calu-3 [11] and in the series on HO-8910 was Active. Also, the outcome in the series on A549 [12] and with Mus musculus [16] was Active. Moreover, the result in the series on SK-OV-3 [7] was inactive. Moreover, the inhibition result (in the series on Mus musculus [14]; with Mus musculus [15]; in series [19]) was “Active” each time.
